Most compounds without a hit are left out; they make up all but 3.5% or so of the library.
MrgX1 allo act = human MrgX1 positive allosteric modulation, primary screen. MrgX1-HEK293, Fluo-4 calcium flux, FDSS; stronger effect = higher value. 310,000 tested, 0.63% active. B-score at 10 µM;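 active = plate-corrected calcium response at least 3 library SD above typical, normal starting fluorescence, not activating the receptor alone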;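 note: compound read alongside a low EC10 to EC30 dose of BAM8-22 agonist; peak minus trough fluorescence over baseline measured at the second addition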
Target sequence (Q96LB2 whole entry, looked up): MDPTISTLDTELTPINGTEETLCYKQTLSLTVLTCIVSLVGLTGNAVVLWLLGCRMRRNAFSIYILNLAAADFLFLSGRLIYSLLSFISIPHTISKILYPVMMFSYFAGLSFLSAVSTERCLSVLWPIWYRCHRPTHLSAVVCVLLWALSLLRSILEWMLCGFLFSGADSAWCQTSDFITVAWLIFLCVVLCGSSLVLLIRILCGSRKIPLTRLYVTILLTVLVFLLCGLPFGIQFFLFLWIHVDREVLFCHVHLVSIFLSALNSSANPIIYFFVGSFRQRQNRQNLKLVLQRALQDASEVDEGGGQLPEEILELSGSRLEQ
RGS4 pot = RGS4 potentiation or activation; HEK293 M3R/inducible RGS4, carbachol calcium flux Fluo4; stronger effect = lower value; B-score at 10 µM; 310,000 tested, 0.92% active; AID 463111;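 active = B-score of the integrated calcium signal more than 4 SD below the library mean, with starting fluorescence not abnormally high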;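 note: negative B-score means reduced calcium response which marks RGS4 activation or potentiation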
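test system = M3R-expressing HEK293 line, RGS4 induced by doxycycline | probe or stimulus = carbachol at ECmax as muscarinic agonist stimulus | timing = dye loading 30 min 37 °C, buffer rest 30 min RT | signal = calcium dye Fluo4 fluorescence | evaluation = B score from integrated fluorescence ratio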
RGS4 inh = inhibitors of human RGS4 | P49798 | HEK293 M3R/RGS4 inducible, Fluo-4 calcium flux; stronger effect = higher value; triggered by carbachol at its EC20 | B-score at 10 µM | 310,000 tested, 0.45% active | AID 463165;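 active = B-score, a plate-corrected calcium signal, over three deviations above library mean, with baseline fluorescence within five deviations of library mean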;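 note: RGS4 expression induced by doxycycline in cells with stable M3 receptor; B-score is computed from the integrated fluorescence ratio over baseline after carbachol; higher B-score means a larger calcium signal and so more RGS4 inhibition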
Target sequence (P49798 whole entry, looked up): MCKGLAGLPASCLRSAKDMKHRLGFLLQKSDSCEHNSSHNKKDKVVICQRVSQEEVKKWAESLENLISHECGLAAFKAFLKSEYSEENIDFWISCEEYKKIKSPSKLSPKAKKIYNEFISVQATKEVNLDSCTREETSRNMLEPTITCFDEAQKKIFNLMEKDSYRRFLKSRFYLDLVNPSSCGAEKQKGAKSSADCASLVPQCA
MrgX1 antag = blocks BAM8-22 activation of human MrgX1 receptor; 310,000 tested, 1.3% active; MRGX1-HEK293 calcium flux, Fluo-4, BAM8-22 antagonism; stronger effect = lower value; Q96LB2; B-score at 10 µM;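 active = calcium-response B-score plate-corrected more than 3 library SD below zero, starting fluorescence within 5 deviations, no agonist response on first addition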;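 note: peak minus trough fluorescence over baseline after final BAM8-22 challenge near maximal dose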
MrgX1 agonist = activates human MrgX1 receptor signaling; Q96LB2; AID 588627; MrgX1-HEK293 cells, Fluo-4 calcium fluorescence, agonist mode; stronger effect = higher value; 310,000 tested, 0.44% active; B-score at 10 µM;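 active = calcium response B-score plate-corrected fluorescence ratio at least 3 library SD, with starting fluorescence B-score inside 5 SD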
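Material: MrgX1-expressing HEK293 cells / Dosing: compound as first of three additions / Incubation: overnight seeding, then 1 h dark dye loading / Signal: Fluo-4 NW calcium fluorescence / Evaluation: B-scored fluorescence response ratio / Benchmarks: positive and negative control wells on each plate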
Large screens that a line does not name were inactive; ! = not confirmed by another sample.

C#CCOCCOCCOCCNc1nc(N2CCN(C(=O)CCCCCCCCCCNC(=O)[C@@H](CCSC)n3cc(CCO)nn3)CC2)nc(N2CCN(C(=O)CCCCCCCCCCNC(=O)[C@H](CCCN=C(N)N)n3cc(C[C@@H](C)CC)nn3)CC2)n1	none (no result: RGS4 pot, RGS4 inh)
CN(C(=O)c1ccncc1)c1ccccc1	none
COc1cc2c(cc1OC)-c1cc(Nc3cccc(F)c3)nc(=O)n1CC2	none (no result: MrgX1 allo act, MrgX1 antag, MrgX1 agonist)
Cc1cc(C(=O)COc2ccccc2[N+](=O)[O-])c(C)n1C1CC1	none
CCOc1ccc(N(C)S(=O)(=O)c2cc(-c3cc(C)no3)ccc2C(C)C)cc1	MrgX1 antag -4.8
CC(C)(C)n1nnnc1C(c1cccnc1)N1CCN(c2cccc(C(F)(F)F)c2)CC1 (stereo not given)	none
C=CCOc1ccc(/C=C2\SC(=S)N(NS(=O)(=O)c3ccc(C)cc3)C2=O)cc1	RGS4 pot -7
CC(C)(C)c1cc(CCC(=O)NNC(=S)NC(=O)c2ccccc2)cc(C(C)(C)C)c1O	MrgX1 agonist 49.7
C=CCn1c(-c2c(C)nc3cc(C)ccn23)n[nH]c1=S	MrgX1 antag -5.9
COc1ccc(N2CCN(C3CCN(S(=O)(=O)c4ccc(F)cc4)CC3)CC2)cc1	none
COc1cc(/C=N/n2c(C3CCCCC3)n[nH]c2=S)ccc1O	none
COc1ccccc1N(Cc1cc2cccc(C)c2[nH]c1=O)C(=O)C(C)C	none
COC(=O)c1ccccc1NC(=O)CSc1nc(Nc2ccccc2)nc(N2CCOCC2)n1	none
Cc1ccc(N(Cc2cc3ccccc3[nH]c2=O)C(=O)c2ccco2)c(C)c1	none
Cc1ccccc1C(=O)Oc1cc(N)n(S(C)(=O)=O)n1	none
CC(=O)OC1CC(C)N(C(=O)c2ccccc2)c2ccc(C)cc21 (stereo not given)	none
O=C(Oc1ccccc1O)c1cccc2ccccc12	none
OC(C#CCCN1CCCCC1)(c1ccccc1)c1ccccc1	none
CCCCCCCC[n+]1cccc2c3ccccc3ccc21	RGS4 pot -9.9
CCN(CC)CC(=O)N1c2ccccc2Sc2ccc(Cl)cc21	RGS4 pot -9.75
CSc1ccccc1N=CC1=C(O)CC(C)(C)CC1=O	none
C=CCN=c1scc(-c2ccccc2)n1/N=C/c1ccccn1	MrgX1 allo act 14.5
COc1ccc(/C=N/OC/C(O)=C(\C#N)c2nc3ccccc3[nH]2)cc1	MrgX1 antag -5.6
Cc1ccc(C(=O)N/C(=C\c2ccc(-c3ccc([N+](=O)[O-])cc3)o2)C(=O)NC2CCS(=O)(=O)C2)cc1 (stereo not given)	MrgX1 antag -4.9
COc1ccc(C(C)=O)cc1CC(=O)Nc1ccccc1-c1ccccc1	none
CCCCN1CNC(=S)N(Cc2ccccc2)C1	none
CCC(C)NC(=O)C1CCN(S(=O)(=O)c2cc([N+](=O)[O-])ccc2Cl)CC1 (stereo not given)	none
O=C(Cc1ccccn1)c1ccc(F)cc1	none
COc1ccc(-c2c(C#N)c(N)nc3sc(C(=O)c4ccccc4)c(N)c23)cc1	none
Clc1ccc(OCc2nnc(SCc3nnc(-c4ccccc4)o3)o2)c(Cl)c1	RGS4 pot -9.7
C=CCn1c(SCCCC)nc(O)cc1=O	MrgX1 allo act 10!
COc1ccc(-c2nnc(SCc3cc(C)cc(C)c3)o2)cc1	RGS4 pot -7.2
COc1ccc(C)cc1NC(=O)CCNC(=O)Cn1ccc2ccccc2c1=O	none
CC1(C)OC(=O)C(=CNc2ccccc2)C(=O)O1	MrgX1 antag -7.31
Cc1c(-n2cc(C(=O)c3cc(F)ccc3O)cc(C#N)c2=O)c(=O)n(-c2ccccc2)n1C	MrgX1 allo act 6.67
O=C(NC(=S)Nc1cccnc1Cl)c1ccc(Cl)cc1	MrgX1 allo act 9.5
COc1cc(/C=C2/SC(=O)NC2=O)ccc1OC(=O)c1ccco1	none
CN(Cc1cccs1)C(=O)CCc1c[nH]c2ccccc12	none
CC(C)c1ccc(OCC(=O)NNC(=S)NC(=O)c2ccco2)c(Br)c1	RGS4 pot -9.5
Cc1cc(/C=C\c2ccc3cc(N(C)C)ccc3[n+]2C)c(C)n1-c1ccccc1	MrgX1 antag -9.7 (no result: RGS4 pot, RGS4 inh)
O=C(CSc1ccc(-c2ccc(Cl)cc2)nn1)N1CCCc2ccccc21	none
CCn1c(C)nc2cc(C(=O)NNC(=S)Nc3ccccc3)ccc21	none
CCc1nc(N2CCOCC2)c(C#N)c2c1CCCC2	none
COc1ccc(C(=O)CSc2nnc(CCc3ccccc3)n2-c2ccccc2)cc1	MrgX1 antag -6.4
CC(C)C(=O)Nc1cc2c3c(c1)CCC(=O)N3CCC2	none
CCOc1ccc(NC(=O)Cc2ccc(NC3=NC4CS(=O)(=O)CC4S3)cc2)cc1 (stereo not given)	none
OC1(c2cccs2)CN(c2ccc(Cl)cc2)C2=[N+]1CCCC2 (stereo not given)	RGS4 pot -9.11
CN=c1scc(C)n1/N=C/c1ccc(O)c(O)c1O	none
CC1(C)CC(=O)C/C(=N/NC(=O)COc2ccc3ccccc3c2Br)C1	MrgX1 antag -8
CC(Cc1ccco1)NC(=O)c1cccc(S(=O)(=O)N(C)C)c1 (stereo not given)	none
CC(=O)c1sc(NC(=O)c2ccc(Cn3cc(Br)cn3)o2)nc1C	MrgX1 allo act 6.5
CC1(C)[C@@H](O)CC[C@]2(C)C3C(O)C=C4[C@H]5C[C@@](C)(C(=O)O)CC[C@]5(C)CC[C@]4(C)[C@]3(C)CC[C@@H]12 (stereo not given in full)	MrgX1 agonist 29
CC(=O)N(c1ccccc1)C1CCCC1	none
NC(=O)c1ncc(C(F)(F)F)cc1Oc1ccc(C(F)(F)F)cc1	none
Cc1cccc(C)c1NC(=O)COC(=O)c1cccnc1	none
Oc1ccccc1/C=N/n1c(COc2ccccc2)n[nH]c1=S	MrgX1 allo act 6.61
CN(C)c1cc[n+](CC(=O)N2c3ccccc3Sc3ccccc32)cc1	RGS4 pot -8.1
OCCCCNCc1ccc(OCc2ccc(Cl)cc2)cc1	RGS4 pot -7.27
NC(=O)c1cc(NC(=O)CCCc2nc3ccccc3s2)cc(C(N)=O)c1	none
Cc1cc(NC(=O)CSCC(=O)OC(C)C(=O)N(C)Cc2ccccc2)no1 (stereo not given)	MrgX1 antag -7.41

Source: PubChem (Johns Hopkins Ion Channel Center)
